Results from ChEMBL document CHEMBL4680120, “Novel anti-Alzheimer phenol-lipoyl hybrids: Synthesis, physico-chemical characterization, and biological evaluation” (Eur J Med Chem, 2020).
Calls of active or inactive are those of the source. The calls are words filed in the database; no cut-off is given here.

What was measured:
SH-SY5Y [1] = assay: Neuroprotective activity against amyloid beta (1 to 42)-induced apoptosis in human SH-SY5Y cells assessed as late apoptotic cells at IC50 measured after 48 hrs by Annexin-V/Propidium iodide staining based flow cytometry (reference value: 33.72%); assay type: functional
Erythrocyte [2] = assay: Cytoprotective activity against H2O2-induced oxidative damage in human RBC assessed as recovery of H2O2-induced cell death at 50 to 100 uM measured after 72 hrs by MTT assay relative to control; assay type: functional; details: dose 50-100 µM
SH-SY5Y [3] = assay: Neuroprotective activity against amyloid beta (1 to 42)-induced toxicity in human SH-SY5Y cells assessed as increase in ADAM10 mRNA expression at IC50 measured after 48 hrs by SYBR green dye based RT-qPCR analysis; assay type: functional, cell-based
Procedure, shortened: (§1)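 Differentiated SH-SY5Y cells in 6-well plates treated 48 h with Aβ1-42 (20 μM) with or without hybrid. mRNA of AD-related genes measured by RT-qPCR, normalized to β-actin. Expressed as fold change versus untreated cells. Triplicate experiments.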

SH-SY5Y [4] = assay: Neuroprotective activity against amyloid beta (1 to 42)-induced apoptosis in human SH-SY5Y cells assessed as decrease in DNA fragmentation at IC50 measured after 48 hrs by Hoechst 33258 staining based fluorescence microscopic assay; assay type: functional, cell-based
Procedure, shortened: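 Differentiated SH-SY5Y cells, 4×10^4 per well, exposed 48 h to Aβ1-42 (20 μM) with or without hybrid. Fixed in 4% paraformaldehyde for 30 min, stained with Hoechst 33258 for 15 min. Nuclear chromatin condensation and DNA fragmentation scored by fluorescence microscopy at ×200.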

SH-SY5Y [5] = assay: Neuroprotective activity against amyloid beta (1 to 42)-induced apoptosis in human SH-SY5Y cells assessed as necrotic cells at IC50 measured after 48 hrs by Annexin-V/Propidium iodide staining based flow cytometry (reference value: 6.99%); assay type: functional
SH-SY5Y [6] = assay: Neuroprotective activity against amyloid beta (1 to 42)-induced toxicity in human SH-SY5Y cells assessed as decrease in APH1alpha mRNA expression at IC50 measured after 48 hrs by SYBR green dye based RT-qPCR analysis; assay type: functional, cell-based; procedure, shortened: as §1
[7] = Stability in simulated gastric fluid at pH 1.2 assessed as relative difference measured after 60 mins in presence of pepsin by HPLC analysis; assay type: ADME; details: isolated protein, pH 1.2, 1 h
Procedure, shortened: (§2)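 Incubation in simulated gastric fluid (pH 1.2, pepsin) or simulated intestinal fluid (pH 6.8, pancreatin). Aliquots deproteinized with ice-cold acetonitrile, centrifuged at 4°C and 12000 rpm for 10 min, filtered, analyzed by HPLC. RD% = (Ci − Cf)/Ci × 100. Stable if RD < 5%. Means of three experiments.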

[8] = Stability in human plasma assessed as observed rate constant by HPLC analysis; assay type: ADME, cell-free
Procedure, shortened: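 Compound stock added to human plasma pre-warmed to 37°C and diluted with 0.02 M phosphate buffer (pH 7.4) to 80% plasma. 100 μL samples taken over time, quenched with 200 μL cold acetonitrile, centrifuged, and supernatant analyzed by HPLC. t½ and kobs are means of three experiments.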

SH-SY5Y [9] = assay: Neuroprotective activity against amyloid beta (1 to 42)-induced toxicity in human SH-SY5Y cells assessed as decrease in […] mRNA expression at IC50 measured after 48 hrs by SYBR green dye based RT-qPCR analysis; assay type: functional, cell-based; procedure, shortened: as §1
SH-SY5Y [10] = assay: Neuroprotective activity against amyloid beta (1 to 42)-induced toxicity in human SH-SY5Y cells assessed as decrease in TNFalpha mRNA expression at IC50 measured after 48 hrs by SYBR green dye based RT-qPCR analysis; assay type: functional, cell-based; procedure, shortened: as §1
SH-SY5Y [11] = assay: Neuroprotective activity against amyloid beta (1 to 42)-induced toxicity in human SH-SY5Y cells assessed as decrease in PSENEN mRNA expression at IC50 measured after 48 hrs by SYBR green dye based RT-qPCR analysis; assay type: functional, cell-based; procedure, shortened: as §1
SH-SY5Y [12] = assay: Neuroprotective activity against amyloid beta (1 to 42)-induced toxicity in human SH-SY5Y cells assessed as decrease in MAPT mRNA expression at IC50 measured after 48 hrs by SYBR green dye based RT-qPCR analysis; assay type: functional, cell-based; procedure, shortened: as §1
[13] = Stability in simulated gastric fluid at pH 1.2 assessed as relative difference measured after 30 mins in presence of pepsin by HPLC analysis; assay type: ADME; details: isolated protein, pH 1.2, 0.5 h; procedure, shortened: as §2
SH-SY5Y [14] = assay: Neuroprotective activity against amyloid beta (1 to 42)-induced toxicity in human SH-SY5Y cells assessed as decrease in BDNF mRNA expression at IC50 measured after 48 hrs by SYBR green dye based RT-qPCR analysis; assay type: functional, cell-based; procedure, shortened: as §1
SH-SY5Y [15] = assay: Cytotoxicity against human SH-SY5Y cells assessed as reduction in cell viability at 1 to 250 mg/l measured after 48 hrs by MTT assay; assay type: cell-based; details: dose 1-250 mg/L
Procedure, shortened: (§3)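 SH-SY5Y cells grown in DMEM/F12 with 10% FBS and differentiated with retinoic acid (10 μM), seeded at 1×10^4 per well and cultured 24 h. Cells were given hybrids at 1–250 mg/L with or without Aβ1-42 (20 μM) for 48 h. MTT (5 mg/mL) added for 4 h at 37°C, DMSO solubilization, read at 570/630 nm. LDH read at 450 nm. Five independent experiments.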

Erythrocyte [16] = assay: Cytoprotective activity against H2O2-induced oxidative damage in human RBC assessed as recovery of H2O2-induced cell death at 50 to 100 uM measured after 72 hrs by LDH release assay relative to control; assay type: functional; details: dose 50-100 µM
Procedure, shortened: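 Heparinised human whole blood cultured in phytohemagglutinin-containing chromosome medium and co-incubated with hybrids and H2O2 at 37C for 72 h. LDH released into the culture medium was measured with a commercial kit. Triton X-100 served as positive control, with untreated cultures as reference. Cytoprotection was expressed as viability relative to control.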

Erythrocyte [17] = assay: Cytoprotective activity against H2O2-induced oxidative damage in human RBC assessed as increase in cell viability measured after 72 hrs by LDH release assay; assay type: functional, cell-based
Procedure, shortened: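 Heparinized whole blood cultured with phytohemagglutinin. Cells were co-incubated with 50 or 100 μM hybrid and H2O2 (25 μM). Viability was read by MTT: lymphocytes at 2×10^5 per well, MTT 4 h at 37°C, formazan dissolved in DMSO, absorbance 570 nm. LDH release was measured on 100 μL medium with a commercial kit. Results are relative to untreated control.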

SH-SY5Y [18] = assay: Neuroprotective activity against amyloid beta (1 to 42)-induced toxicity in human SH-SY5Y cells assessed as increase in PSEN mRNA expression at IC50 measured after 48 hrs by SYBR green dye based RT-qPCR analysis; assay type: functional, cell-based; procedure, shortened: as §1
SH-SY5Y [19] = assay: Neuroprotective activity against amyloid beta (1 to 42)-induced apoptosis in human SH-SY5Y cells assessed as early apoptotic cells at IC50 measured after 48 hrs by Annexin-V/Propidium iodide staining based flow cytometry (reference value: 0.74%); assay type: functional
SH-SY5Y [20] = assay: Neuroprotective activity against amyloid beta (1 to 42)-induced toxicity in human SH-SY5Y cells assessed as increase in cell viability at 1 to 250 mg/l measured after 48 hrs by MTT assay; assay type: functional, cell-based; details: dose 1-250 mg/L; procedure, shortened: as §3
Erythrocyte [21] = assay: Cytoprotective activity against H2O2-induced oxidative damage in human RBC assessed as increase in cell viability measured after 72 hrs by MTT assay; assay type: functional, cell-based
SH-SY5Y [22] = assay: Neuroprotective activity against amyloid beta (1 to 42)-induced toxicity in human SH-SY5Y cells assessed as decrease in APOE mRNA expression at IC50 measured after 48 hrs by SYBR green dye based RT-qPCR analysis; assay type: functional, cell-based; procedure, shortened: as §1

In the case of `COc1cc(/C=C/C(=O)NCCCNC(=O)CCCCC2CCSS2)ccc1O` (centres undefined), the Activity (SH-SY5Y [1]) is reported as 9.97%, the Activity (Erythrocyte [2]) is reported as 0.5% and the Activity (SH-SY5Y [3]) is reported as “Active”. The Activity (SH-SY5Y [4]) was “Active”, the Activity (SH-SY5Y [5]) was 1.13% and the Activity (SH-SY5Y [6]) was “Active”. The “fold change (FC)” value [7] was 1.78%, the K [8] was 0.01 h⁻¹ and the Activity (SH-SY5Y [9]) was “Active”. For the same molecule, the Activity (SH-SY5Y [10]) was “Active”, the Activity (SH-SY5Y [11]) was “Active” and the Activity (SH-SY5Y [12]) was “Active”. For the same molecule, the “fold change (FC)” value [13] was 0.43%, the Activity (SH-SY5Y [14]) was “Active” and the Activity (SH-SY5Y [15]) was “Non-Toxic”. For the same molecule, the Activity (Erythrocyte [16]) was 0.4%, the Activity (Erythrocyte [17]) was “Dose-dependent effect” and the Activity (SH-SY5Y [18]) was “Active”. For the same molecule, the Activity (SH-SY5Y [19]) was 1.19%, the Activity (SH-SY5Y [20]) was “Active” and the Activity (Erythrocyte [21]) was “Dose-dependent effect”. The Activity (SH-SY5Y [22]) was “Active”.
For `O=C(CCCCC1CCSS1)NCCCCCOC(=O)Cc1ccc(O)c(O)c1` (centres undefined), the Activity (SH-SY5Y [1]) was 9.69%, the Activity (Erythrocyte [2]) was 0.5% and the Activity (SH-SY5Y [3]) was “Active”. For the same molecule, the Activity (SH-SY5Y [4]) was “Active”, the Activity (SH-SY5Y [5]) was 1.04% and the Activity (SH-SY5Y [6]) was “Active”. The “fold change (FC)” value [7] was 100%, the K [8] was 20.56 h⁻¹ and the Activity (SH-SY5Y [9]) was “Active”. For the same molecule, the Activity (SH-SY5Y [10]) was “Active”, the Activity (SH-SY5Y [11]) was “Active” and the Activity (SH-SY5Y [12]) was “Active”. For the same molecule, the “fold change (FC)” value [13] was 79.35%, the Activity (SH-SY5Y [14]) was “Active” and the Activity (SH-SY5Y [15]) was “Non-Toxic”. The Activity (Erythrocyte [16]) was 0.4%, the Activity (Erythrocyte [17]) was “Dose-dependent effect” and the Activity (SH-SY5Y [18]) was “Active”. For the same molecule, the Activity (SH-SY5Y [19]) was 1.86%, the Activity (SH-SY5Y [20]) was “Active” and the Activity (Erythrocyte [21]) was “Dose-dependent effect”. The Activity (SH-SY5Y [22]) was “Active”.
